# Experimental data from PMC13322713 (Molecular imaging and biology, 2025).
# Values joined by “and” are separate entries in the source; they are usually repeats but may differ in a detail not shown here. Identical values can stand only once.
# Experiments:
# DX3puroβ6 (αvβ6 +) cells = test: Cell binding and internalization, DX3puroβ6 cells; assay type: cell-based
# Procedure, shortened: (§1)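 Cells cultured at 37 °C, 5% CO2 with 10% FBS and 1% PSG: puromycin-containing DMEM for the DX3 pair, RPMI for BxPC-3. Integrin expression was checked by flow cytometry beforehand. The radiotracer was incubated 1 h with 3.75 × 10^6 cells per experiment in PBS containing calcium and magnesium, with non-fat dry milk blocking. Internalization was at 37 °C. Bound and internalized fractions are expressed as % of total radioactivity, quadruplicate, mean ± SD.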
# [1] = Biodistribution in BxPC-3 tumor-bearing mice; assay type: in vivo; conditions: female, athymic nude, mouse, iv, 0.175 nmol per injection, total radioactivity
# Procedure, shortened: (§2)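 Female athymic nude mice, inoculated subcutaneously with 5 × 10^6 BxPC-3 cells in RPMI/Matrigel (1/1 v/v), used at ~0.5 cm tumor diameter (approx. 3 weeks). Isoflurane-anesthetized mice received the tail-vein radiotracer in PBS at 2.2–3.3 MBq, with mass held at 0.175 nmol by adding nonmetallated compound. Tissues collected 1, 2 and 4 h p.i. (n = 4 per time point), rinsed, γ-counted, and expressed as decay-corrected %ID/g, mean ± SD.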
# [2] = system: BxPC-3 tumor-bearing mice; test: Biodistribution in BxPC-3 tumor-bearing mice; assay type: in vivo
# Procedure, shortened: as §2
# [3] = system: pancreatic BxPC-3 (αvβ6 +) cells; test: Cell binding and internalization, BxPC-3 cells; assay type: cell-based
# Procedure, shortened: as §1
# [4] = Lipophilicity logD7.4, octanol/PBS partitioning; assay type: physicochemical; conditions: pH 7.4
# integrin αvβ6 = integrin αvβ6 (Homo sapiens, UniProt P06756+P18564); test: Competitive binding ELISA against Bt-LAP; conditions: ratio of ELISA IC50s
# Sequence of integrin αvβ6 (P06756 31-1048): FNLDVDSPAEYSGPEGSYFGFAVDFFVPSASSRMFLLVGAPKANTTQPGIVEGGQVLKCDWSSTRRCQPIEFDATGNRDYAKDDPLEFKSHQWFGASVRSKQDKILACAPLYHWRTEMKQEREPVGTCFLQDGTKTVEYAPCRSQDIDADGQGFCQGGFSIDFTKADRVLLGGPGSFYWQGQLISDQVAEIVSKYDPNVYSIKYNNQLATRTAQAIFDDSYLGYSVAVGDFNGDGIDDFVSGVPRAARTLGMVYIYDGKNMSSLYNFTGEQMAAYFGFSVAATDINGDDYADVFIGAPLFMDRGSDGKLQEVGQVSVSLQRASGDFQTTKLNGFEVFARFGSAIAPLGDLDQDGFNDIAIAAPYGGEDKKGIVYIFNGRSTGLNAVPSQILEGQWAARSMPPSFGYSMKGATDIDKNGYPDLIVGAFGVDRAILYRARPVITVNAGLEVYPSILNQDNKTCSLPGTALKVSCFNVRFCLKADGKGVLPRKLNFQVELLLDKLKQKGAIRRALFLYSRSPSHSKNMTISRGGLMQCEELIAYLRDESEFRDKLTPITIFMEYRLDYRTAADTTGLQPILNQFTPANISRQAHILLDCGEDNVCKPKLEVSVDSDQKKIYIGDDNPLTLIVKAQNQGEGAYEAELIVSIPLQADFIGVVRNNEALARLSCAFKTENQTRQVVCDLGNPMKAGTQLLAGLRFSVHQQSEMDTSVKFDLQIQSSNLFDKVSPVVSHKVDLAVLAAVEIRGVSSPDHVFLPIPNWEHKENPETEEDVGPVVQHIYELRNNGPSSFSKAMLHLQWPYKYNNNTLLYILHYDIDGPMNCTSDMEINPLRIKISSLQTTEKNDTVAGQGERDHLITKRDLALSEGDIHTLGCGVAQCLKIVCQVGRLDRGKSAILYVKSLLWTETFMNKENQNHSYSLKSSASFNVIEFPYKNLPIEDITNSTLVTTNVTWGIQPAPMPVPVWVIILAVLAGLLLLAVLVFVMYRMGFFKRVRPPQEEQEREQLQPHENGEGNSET
# Sequence of integrin αvβ6 (P18564 22-788): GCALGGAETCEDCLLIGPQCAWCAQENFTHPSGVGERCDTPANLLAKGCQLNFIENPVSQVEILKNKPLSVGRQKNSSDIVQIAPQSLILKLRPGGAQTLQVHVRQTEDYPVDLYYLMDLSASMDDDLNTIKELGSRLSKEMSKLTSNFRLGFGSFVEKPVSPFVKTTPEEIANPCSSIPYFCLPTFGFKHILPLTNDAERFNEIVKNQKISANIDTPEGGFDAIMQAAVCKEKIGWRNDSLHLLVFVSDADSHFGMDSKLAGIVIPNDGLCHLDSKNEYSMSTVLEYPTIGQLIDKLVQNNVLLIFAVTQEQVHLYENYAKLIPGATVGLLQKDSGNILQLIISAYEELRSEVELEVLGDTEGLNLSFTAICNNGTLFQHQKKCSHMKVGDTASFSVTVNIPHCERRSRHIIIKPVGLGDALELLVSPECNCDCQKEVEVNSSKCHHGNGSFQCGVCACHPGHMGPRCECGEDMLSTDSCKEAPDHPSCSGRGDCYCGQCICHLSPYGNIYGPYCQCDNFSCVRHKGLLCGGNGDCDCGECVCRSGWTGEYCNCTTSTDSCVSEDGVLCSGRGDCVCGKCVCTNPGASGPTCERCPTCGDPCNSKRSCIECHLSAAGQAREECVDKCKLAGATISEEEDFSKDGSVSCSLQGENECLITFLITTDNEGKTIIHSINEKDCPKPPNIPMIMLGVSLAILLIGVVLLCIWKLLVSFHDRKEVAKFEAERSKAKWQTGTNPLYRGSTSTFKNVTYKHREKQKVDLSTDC
# Procedure, shortened: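 Competitive ELISAs used biotinylated LAP as ligand for integrin αvβ6 and biotinylated vitronectin for αvβ3. IC50s came from a sigmoidal fit of binding over a peptide concentration range. The ratio is αvβ3 IC50 divided by αvβ6 IC50.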
# [5] = Whole-body radioactivity / excretion during PET/CT study; parameters: species or system mice; conditions: female, athymic nude, mouse, in vivo, iv, 0.175 nmol per injection, total radioactivity
# DX3puro (αvβ6 −) cells = test: Cell binding and internalization, DX3puro cells; assay type: cell-based; conditions: 1 h, 3.75 × 10^6 cells/experiment, mean ± SD, n = 4
# Procedure, shortened: as §1
compound,measurement,setting,value
CC(C)C[C@H](NC(=O)[C@H](CC(=O)O)NC(=O)CNC(=O)[C@H](CCCNC(=N)N)NC(=O)[C@H](CC(C)C)NC(=O)[C@H](CC(N)=O)NC(=O)[C@@H]1CCCN1C(=O)[C@@H](NC(=O)CNC(=O)[C@H](CC(N)=O)NC(=O)CNC(=O)CCOCCOCCOCCOCCOCCOCCOCCOCCOCCOCCOCCOCCOCCOCCOCCOCCOCCOCCOCCOCCOCCOCCOCCOCCOCCOCCOCCOCCNC(=O)CN1CCN(CC(=O)O)CCN(CC(=O)O)CC1)C(C)C)C(=O)N[C@@H](CCC(N)=O)C(=O)N[C@H](C(=O)N[C@@H](CC(C)C)C(=O)NCC(=O)N[C@@H](CCC(N)=O)C(=O)N[C@@H](CCCNC(=N)N)C(=O)N[C@H](C(=O)NCC(=O)N[C@@H](CCCNC(=N)N)C(=O)N[C@H](C(=O)NCCOCCOCCOCCOCCOCCOCCOCCOCCOCCOCCOCCOCCOCCOCCOCCOCCOCCOCCOCCOCCOCCOCCOCCOCCOCCOCCOCCOCCC(N)=O)[C@@H](C)O)C(C)C)C(C)C [[^18F]AlF NOTA-5G],Ratio of cell binding DX3puroβ6 vs DX3puro,DX3puroβ6 (αvβ6 +) cells; 1 h,33/1
same,Ratio of internalization DX3puroβ6 vs DX3puro,DX3puroβ6 (αvβ6 +) cells; 1 h at 37 °C,96/1
same,Radioactivity internalized,"DX3puroβ6 (αvβ6 +) cells; DX3puroβ6, 1 h at 37 °C, abstract: of bound activity",≥ 50%
same,"Cell binding, % of total radioactivity bound","DX3puroβ6 (αvβ6 +) cells; DX3puroβ6 αvβ6(+), 1 h, 3.75 × 10^6 cells/experiment, mean ± SD, n = 4",66% and 66.2 ± 0.8%
same,tissue uptake at 1 h,[1]; BxPC-3 tumor,2.3 ± 0.4 %ID/g
same,tissue uptake at 4 h,[1]; BxPC-3 tumor,1.8 ± 0.6 %ID/g
same,tissue uptake at 1 h,[1]; blood,0.16 ± 0.03 %ID/g
same,tissue uptake at 4 h,[1]; blood,0.01 ± 0.01 %ID/g
same,excreta dose per gram or mL at 1 h,[1]; feces,0.7 ± 0.1 %ID/g
same,excreta dose per gram or mL at 4 h,[1]; feces,5 ± 2.1 %ID/g
same,tissue uptake at 1 h,[1]; kidneys,18.6 ± 6.4 %ID/g
same,tissue uptake at 4 h,[1]; kidneys,12.5 ± 1.8 %ID/g
same,Tumor/blood ratio,[2]; 2 h p.i.,greater than 15/1
same,Tumor/liver ratio,[2]; 2 h p.i.,greater than 15/1
same,Tumor/pancreas ratio,[2]; 2 h p.i.,greater than 15/1
same,Tumor/blood ratio,[2]; 4 h p.i.,162/1
same,Tumor/liver ratio,[2]; 4 h p.i.,24/1
same,Tumor/muscle ratio,[2]; 4 h p.i.,6/1
same,Tumor/pancreas ratio,[2]; 4 h p.i.,18/1
same,"Radioactivity levels in tissues aside from kidneys and GI tract, including bone","[2]; all time points (1, 2, 4 h p.i.)",≤ 1.6 % ID/g
same,Radioactivity internalized,"[3]; BxPC-3, 1 h at 37 °C, abstract: of bound activity",≥ 50%
same,"Cell binding, % of total radioactivity bound","[3]; BxPC-3 αvβ6(+), 1 h, 3.75 × 10^6 cells/experiment, mean ± SD, n = 4",29.1 ± 3.7%
same,logD,[4],-2.34 ± 0.08
same,IC50-ratio (αvβ3 vs αvβ6),integrin αvβ6,> 7700/1
same,dose excreted at 4 h,[5],80%
same,"Cell binding, % of total radioactivity bound",DX3puro (αvβ6 −) cells,2% and 2.0 ± 0.2%
